Assay results as given in paper PMC7917164 (Bioorganic & medicinal chemistry, 2020).
Marks after values point to notes of the source that are not given here.

Key:
[1] = Kinetic aqueous solubility by UV/Vis absorbance in PBS buffer; type: physicochemical; conditions: pH 7.4, PBS buffer
[2] = Pharmacokinetic evaluation after single iv and po administration; type: in vivo, male CD-1 mice; conditions: for Clearance as share of mouse hepatic blood flow: male CD-1 mice, hepatic blood flow ~90 mL/min/kg; for Fraction of oral dose absorbed / Share of absorbed dose metabolized during the first-pass: mice, po; for Fraction of oral dose absorbed: accounting for first-pass effects; for Share of absorbed dose metabolized during the first-pass: assuming hepatic elimination
[3] = system: Notch processing by γ-secretase; assay: Notch processing in H4-APP751 cells transfected with the NΔE construct; type: cell-based, human; conditions: 24hrs, 22d 10 μM and 1 μM, DAPT 300 nM and 100 nM
In short: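 H4 human neuroglioma cells stably overexpressing human APP751 were transfected with an […] Myc-tagged NΔE Notch construct. They were then treated with the test compound, a reference γ-secretase inhibitor or vehicle for 24 h and harvested 48 h post-transfection. Western blots were probed with anti-Myc antibody to detect NΔE and NICD, with β-actin as loading control.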

[4] = system: Aβ38, Aβ40, Aβ42 and total Aβ peptide levels in SHSY5Y-APP cells; assay: Meso Scale multiplex assay of Aβ peptides in SHSY5Y-APP cells; type: cell-based, human; conditions: concentration response
In short: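 Human SH-SY5Y neuroblastoma cells stably overexpressing wild-type human APP751 were exposed to the test compound at a range of concentrations. Aβ38, Aβ40, Aβ42 and total Aβ in the samples were measured by Meso Scale Sector 6000 multiplex assay. Plates were read on an MSD SECTOR Imager after read buffer was added, and peptide concentrations were back-fitted from their respective standard curves.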

[5] = system: Aβ42 levels (γ-secretase modulation) in SHSY5Y-APP cells; assay: Cell-based ELISA assay for measuring extracellular Aβ42 levels; parameters: species or system human
[6] = system: plasma Aβ38, Aβ40 and Aβ42 levels; assay: Pharmacodynamic study using J20 mice; type: in vivo, female J20 mice; conditions: daily oral, 3-day treatment; for Effect on plasma Aβ42 and Aβ40: 25, 50 and 100 mg/kg; for Effect on Aβ38 levels: plasma
In short: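 Female J20 transgenic mice (5–6 months old, n=5/dose) received the test compound or vehicle (5% NMP/95% PEG300) by oral gavage once daily for three days. Animals were killed 4 h after the day-3 dose, and plasma and brain were collected. Aβ38, Aβ40 and Aβ42 were quantified with Meso Scale multiplex kits, and data were analysed as mean ± SEM with ANOVA.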

[7] = system: plasma and brain Aβ38, Aβ40 and Aβ42 levels; assay: Pharmacodynamic study using Tg2576 mice; type: in vivo, female Tg2576 mice; conditions: 50 mg/kg, oral daily, 14 days
In short: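 Dosing was by oral gavage in female Tg2576 mice (5–6 months old, n=12/dose), given the test compound or vehicle (5% NMP/95% PEG300) daily for 14 consecutive days. Mice were killed 4 h after the final dose on day 14, and plasma and brain were harvested. Aβ38, Aβ40 and Aβ42 were measured by Meso Scale multiplex assay, and results were expressed as mean ± SEM with ANOVA.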

[8] = male, CD-1, mouse, plasma, iv, 1 mg/kg

| SMILES | Fraction of oral dose absorbed [2] | clearance at 24 h [2, 8] | Parent Aβ42 IC50 [5] | also measured |
| --- | --- | --- | --- | --- |
| CCn1nc2c(c1Nc1nc(-c3ccc(-n4cnc(C)c4)c(OC)n3)cs1)CCCC2 [Compound 22d, N-(2-ethyl-4,5,6,7-tetrahydro-2H-indazol-3-yl)-4-(6-methoxy-5-(4-methyl-1H-imidazol-1-yl)pyridin-2-yl)thiazol-2-amine] | ~90% | – | – | Kin. Aq. Sol. [1]: 4.5* μM; Clearance as share of mouse hepatic blood flow ([2]; iv): approximately 40%; Share of absorbed dose metabolized during the first-pass [2]: approximately 40%; Notch processing (NΔE to NICD) [3]: did not inhibit; Aβ38 levels [4]: potentiated; Aβ40 levels [4]: suppressed; Aβ42 levels [4]: suppressed; total levels of Aβ [4]: no change |
| COc1nc(-c2csc(Nc3c4c(nn3CCF)CCCC4)n2)ccc1-n1cnc(C)c1 [Compound 46, N-(2-(2-fluoroethyl)-4,5,6,7-tetrahydro-2H-indazol-3-yl)-4-(6-methoxy-5-(4-methyl-1H-imidazol-1-yl)pyridin-2-yl)thiazol-2-amine] | nearly complete | 57.8 mL/min/kg | 110 nM | Share of absorbed dose metabolized during the first-pass [2]: approximately 60%; Effect on plasma Aβ42 and Aβ40 [6]: plateau between 50 and 100 mg/kg; Effect on Aβ38 levels [6]: reduced |
| CCn1nc(C2(C)CC2)cc1Nc1nc(-c2ccc(-n3cnc(C)c3)c(OC)n2)cs1 [Compound 59, N-(1-ethyl-3-(1-methylcyclopropyl)-1H-pyrazol-5-yl)-4-(6-methoxy-5-(4-methyl-1H-imidazol-1-yl)pyridin-2-yl)thiazol-2-amine] | – | 12.1 mL/min/kg | – | Clearance as share of mouse hepatic blood flow ([2]; iv): approximately 13% |
| CCn1nc(C(F)(F)F)cc1Nc1nc(-c2ccc(-n3cnc(C)c3)c(OC)n2)cs1 [Compound 60, N-(1-ethyl-3-(trifluoromethyl)-1H-pyrazol-5-yl)-4-(6-methoxy-5-(4-methyl-1H-imidazol-1-yl)pyridin-2-yl)thiazol-2-amine] | greater than 80% | 26.8 mL/min/kg | 98 nM | – |
| COc1nc(-c2csc(Nc3c4c(nn3C)CCC4)n2)ccc1-n1cnc(C)c1 [Compound 63, 4-(6-methoxy-5-(4-methyl-1H-imidazol-1-yl)pyridin-2-yl)-N-(2-methyl-2,4,5,6-tetrahydrocyclopenta[c]pyrazol-3-yl)thiazol-2-amine] | greater than 80% | 21.8 mL/min/kg | >1000 nM | Clearance as share of mouse hepatic blood flow ([2]; iv): ~24% |
| CCn1nc2c(c1Nc1nc(-c3ccc(-n4cnc(C)c4)c(OC)n3)cs1)CCC2 [Compound 64, N-(2-ethyl-2,4,5,6-tetrahydrocyclopenta[c]pyrazol-3-yl)-4-(6-methoxy-5-(4-methyl-1H-imidazol-1-yl)pyridin-2-yl)thiazol-2-amine] | greater than 80% | 43.5 mL/min/kg | 41 nM | half-life [2, 8]: 42 min; Effect on plasma Aβ38 levels [7]: potentiating; Effect on plasma Aβ42 and Aβ40 levels [7]: decreased; Effect on plasma Aβ42 and Aβ40 [6]: dose-dependent reduction; Effect on Aβ38 levels [6]: reduced |
| COc1nc(-c2csc(Nc3c4c(nn3C(C)(C)C)CCC4)n2)ccc1-n1cnc(C)c1 [Compound 66, N-(2-(tert-butyl)-2,4,5,6-tetrahydrocyclopenta[c]pyrazol-3-yl)-4-(6-methoxy-5-(4-methyl-1H-imidazol-1-yl)pyridin-2-yl)thiazol-2-amine] | – | – | 175 nM | – |
| COc1nc(-c2csc(Nc3c4c(nn3C3CCC3)CCC4)n2)ccc1-n1cnc(C)c1 [Compound 67, N-(2-cyclobutyl-2,4,5,6-tetrahydrocyclopenta[c]pyrazol-3-yl)-4-(6-methoxy-5-(4-methyl-1H-imidazol-1-yl)pyridin-2-yl)thiazol-2-amine] | – | – | 92 nM | – |
| COc1nc(-c2csc(Nc3c4c(nn3CC(F)(F)F)CCC4)n2)ccc1-n1cnc(C)c1 [Compound 69, 4-(6-methoxy-5-(4-methyl-1H-imidazol-1-yl)pyridin-2-yl)-N-(2-(2,2,2-trifluoroethyl)-2,4,5,6-tetrahydrocyclopenta[c]pyrazol-3-yl)thiazol-2-amine] | – | – | 94 nM | – |
| COc1nc(-c2csc(Nc3c4c(nn3CCO)CCC4)n2)ccc1-n1cnc(C)c1 [Compound 70, 2-(3-((4-(6-methoxy-5-(4-methyl-1H-imidazol-1-yl)pyridin-2-yl)thiazol-2-yl)amino)-5,6-dihydrocyclopenta[c]pyrazol-2(4H)-yl)ethanol] | – | – | >1000 nM | – |
| CCn1nc2c(c1Nc1nc(-c3ccc(-n4cnc(C)c4)c(OC)n3)cs1)CCC2(C)C [Compound 71, N-(2-ethyl-6,6-dimethyl-2,4,5,6-tetrahydrocyclopenta[c]pyrazol-3-yl)-4-(6-methoxy-5-(4-methyl-1H-imidazol-1-yl)pyridin-2-yl)thiazol-2-amine] | – | – | 62 nM | – |
| CCn1nc2c(c1Nc1nc(-c3ccc(-n4cnc(C)c4)c(OC)n3)cs1)CCCCC2 [Compound 73, N-(2-ethyl-2,4,5,6,7,8-hexahydrocyclohepta[c]pyrazol-3-yl)-4-(6-methoxy-5-(4-methyl-1H-imidazol-1-yl)pyridin-2-yl)thiazol-2-amine] | – | – | 114 nM | – |
| CCn1nccc1Nc1nc(-c2ccc(-n3cnc(C)c3)c(OC)n2)cs1 [Compound 74, N-(1-ethyl-1H-pyrazol-5-yl)-4-(6-methoxy-5-(4-methyl-1H-imidazol-1-yl)pyridin-2-yl)thiazol-2-amine] | – | – | >1000 nM | – |
| C[C@H](NC(=O)Cc1cc(F)cc(F)c1)C(=O)N[C@H](C(=O)OC(C)(C)C)c1ccccc1 [DAPT, reference compound] | – | – | – | Notch processing (NΔE to NICD) [3]: significantly inhibits |
